Assay outcomes (PubChem BioAssay)
STEP inh: inhibitors of human striatal-enriched phosphatase STEP | recombinant STEP, OMFP fluorogenic substrate, fluorescence | AID 588621 | inhibition, % at 20 µM | hit rate 0.25% among 360,000;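 active = inhibition at 20 µM, scaled per plate between control wells, above about 37%, limit read from the data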;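 also: 0% = DMSO with enzyme and substrate and 100% = substrate only without enzyme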
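medium = Bis-Tris buffer pH 6.0, 2.5 mM DTT, 0.005% Tween 20 | test system = STEP (striatal-enriched tyrosine phosphatase) enzyme, cell-free | measure = normalized % inhibition | compound dosing = 20 µM, 1% DMSO | also added = 25 µM OMFP | schedule = reaction 20 min, ambient temperature | measured by = fluorescence read at 480 nm ex / 540 nm em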
LMPTP block: LMPTP (human) inhibition | P24666 | recombinant LMPTP-A, OMFP fluorogenic substrate, fluorescence intensity | inhibition, % at 20 µM | hit rate 0.22% among 360,000 | AID 651560;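 active = compounds that cut the enzyme signal by at least half of the control window in the single-dose screen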;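 also: plate controls were DMSO wells with enzyme plus substrate for no effect and substrate without enzyme for full effect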
Target sequence (P24666 whole entry, looked up): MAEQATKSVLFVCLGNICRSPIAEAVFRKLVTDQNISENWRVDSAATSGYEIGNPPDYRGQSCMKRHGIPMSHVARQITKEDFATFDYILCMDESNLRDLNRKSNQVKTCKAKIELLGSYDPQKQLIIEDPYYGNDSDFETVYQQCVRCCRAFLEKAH
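material = LMPTP-A | quantity = 0.625 nM enzyme | reagent = OMFP substrate, 400 µM final | buffer or medium = Bis-Tris pH 6.0, DTT, detergent | detection = endpoint fluorescence intensity from OMFP dephosphorylation | dosing = single 20 µM dose | read-out basis = % inhibition relative to no-enzyme and uninhibited control wells | control set = no-enzyme and uninhibited controls | timing = 50 min at room temperature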
CSN inh: blocks human CSN-mediated cullin deneddylation | Purified CSN, SCF-Nedd8-OG deneddylation, fluorescence polarization | inhibition, % at 12.5 µM | hit rate 0.38% among 360,000;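 active = pattern-corrected inhibition above about 35%, with an unprinted fluorescence ratio check between 0.5 and 1.5, limit read from the data, passing the limit was not always enough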;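 also: 0% = enzyme with substrate and 100% = substrate without enzyme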
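Material: purified human Csn5 enzyme expressed in HEK293T cells / Medium: Tris buffer pH 7.5, NaCl, DTT, Tween-20, trehalose, ovalbumin / Compound dosing: 12.5 µM single point / Schedule: 90 min incubation of compound, enzyme and substrate at room temperature / Signal: fluorescence polarization of the substrate / Control set: no-enzyme wells high, enzyme-with-substrate wells low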
SUMO1 PPI mod: modulators of human SUMO1-mediated protein-protein interactions | P63165 | SUMO1 binding to a labelled peptide, TR-FRET, 1 h | inhibition, % at 20 µM | hit rate 0.33% among 360,000 | AID 602429; in the data active = inhibition above about 37%
Target sequence (P63165 whole entry, looked up): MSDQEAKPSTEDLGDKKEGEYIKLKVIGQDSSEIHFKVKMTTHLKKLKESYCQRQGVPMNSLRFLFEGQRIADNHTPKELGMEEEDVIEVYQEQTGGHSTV
Scp1 inh: blocks human Scp-1 phosphatase activity; Recombinant Scp1, phosphopeptide, malachite green phosphate absorbance; inhibition, % at 20 µM; AID 493091; hit rate 0.88% among 340,000;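 active = inhibition above about 50% at 20 µM, limit read from the data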;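 also: plate controls were DMSO wells with enzyme for no effect and wells lacking enzyme for full effect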
Target sequence (Q9GZU7 76-261 limits assumed): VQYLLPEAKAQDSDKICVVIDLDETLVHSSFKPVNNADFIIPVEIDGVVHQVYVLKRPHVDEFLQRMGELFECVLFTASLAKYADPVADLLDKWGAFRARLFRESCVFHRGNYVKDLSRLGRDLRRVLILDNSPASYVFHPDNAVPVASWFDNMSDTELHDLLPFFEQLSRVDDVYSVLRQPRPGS
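Test system – truncated SCP-1 phosphatase (76-261aa) · Reagent – Phosphorylated 17-residue peptide substrate · Incubation – 45 min room-temperature reaction, 5 min colour, 30 min stabiliser · Detection – colorimetric phosphate reagent with accelerator and stabiliser, absorbance at 630 nm · Measure – % inhibition at 20 µM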
DNMT1 inh: blocks human DNA methyltransferase DNMT1 | P26358 | AID 588458 | hit rate 0.83% among 360,000 | DNMT1 molecular beacon, Hinp1I cleavage, fluorescence | inhibition (reported as % activation of signal), % at 10 µM; in the data active = inhibition above about 50%
Scp1 confirm: Scp-1 (human) inhibition, single-dose confirmed; AID 540281; shares compounds with Scp1 inh; recombinant SCP-1 catalytic domain, phosphate release, malachite green absorbance; inhibition, % at 20 µM; hit rate 61% among 2,500;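 also: plate controls were DMSO with enzyme for no effect and buffer wells lacking enzyme for full effect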
Scp-1 MG ctr: interferes with malachite green readout, flagging false Scp-1 hits. shares compounds with Scp1 inh. Colorimetric interference counterscreen, malachite green absorbance 630 nm. apparent inhibition (interference), % at 20 µM. 2,500 tested, under 10 active;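 also: compounds added after enzyme reaction finished so only phosphate colour detection is probed; plate controls were DMSO wells with completed Scp-1 reaction for no effect and substrate wells lacking enzyme for full effect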
Scp-1 Tm shift: validation of human Scp-1 inhibitors by thermal shift binding; shares compounds with Scp1 inh; Recombinant SCP1, Sypro Orange thermal shift Tm; thermal shift relative to vanadate control, % at 40 µM; hit rate 25% among 1,500; AID 540329;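 active = substances whose mean melting-temperature shift, as a percentage of the reference inhibitor's shift, reaches about 5.3%, limit read from the data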;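 also: 0% = Tm of DMSO wells and 100% = Tm with sodium orthovanadate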
Starred values were filed as active, the others as inactive; / = no result shown. An excerpt weighted towards active compounds, which were near 1.9% of everything screened.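 The calls were made as follows, unless noted: active = inhibition of at least 30% at 20 µM; inactive = the rest.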

SMILES | STEP inh | LMPTP block | CSN inh | SUMO1 PPI mod | Scp1 inh | DNMT1 inh | Scp1 confirm | Scp-1 MG ctr | others
CCOC(=O)C1(C)CCCN(C(=O)c2cc(C#N)cs2)C1 (stereo not drawn) | -3 | 0 | 3 | 3 | / | -1 | / | /
COc1ccc(C(=O)NCc2nnc(SCC(=O)Nc3ccccc3F)o2)cc1 | -1 | -1 | 4 | -1 | 52* | 3 | -24 | -19
C=C(C)C(=O)Nc1cccc(C2=NOC3(C2)C[C@@H](C(N)=O)N(C(=O)CCCCC)C3)c1 (stereo partly drawn) | / | / | / | / | 83* | / | 69* | -10 | Scp-1 Tm shift=-6
O=C(CCNC(=O)c1ccc([N+](=O)[O-])cc1)NNC(=O)c1ccncc1 | -1 | -2 | -1 | -28 | 50* | 1 | 6 | -4
CCN1CCN(c2ccc(NC(=O)c3cc4ccccc4cc3OC)cc2C)CC1 | -5 | 0 | -1 | -21 | 65* | 2 | -23 | -16
O=C(Nc1ccccc1Cl)Nc1ccnn1C1CCN(C(=O)CCN2CCCO2)CC1 | -2 | -5 | -3 | -1 | -10 | -6 | / | /
Cc1ccc(C(=O)N2CCN(c3ncnc4c(C)csc34)CC2)cc1 | 0 | 1 | -7 | 2 | 58* | 0 | 4 | -1
O=[N+]([O-])c1cccc(/C=N/Nc2nc(C(Cl)(Cl)Cl)nc3ccccc23)c1 | 0 | -2 | -18 | 0 | -1 | -2 | / | /
CC12CCC(C[N+](C)(C)C1)C2(C)C (stereo not drawn) | 0 | -1 | 7 | -3 | 86* | 1 | 96* | -5 | Scp-1 Tm shift=-5
Cc1cc(N2CCN(C)CC2)nc(-c2ccccc2O)n1 | 0 | 0 | 1 | 5 | -11 | 0 | / | /
O=C(COC(=O)c1ccc2c(c1Cl)C(=O)c1ccccc1C2=O)NC1CC1 | 4 | 2 | 6 | -2 | 10 | 3 | / | /
O=C(/C=C/c1ccco1)N1CCN(S(=O)(=O)c2cccs2)CC1 | 3 | 7 | 4 | -3 | 58* | 10 | 47* | -4 | Scp-1 Tm shift=1
C[N+]1(CCCCCCC(=O)/C=N/O)CCCCCC1 | -3 | -7 | 0 | 1 | 96* | 0 | -9 | -14
Nc1c(C(=O)OCC(=O)Nc2cccc([N+](=O)[O-])c2)[nH]c(=O)[nH]c1=O | 9 | 33 | -1 | 3 | 67* | -3 | 65* | -1 | Scp-1 Tm shift=6.1*
CCOC(=O)C1=C(C)N=c2s/c(=C\c3ccc(OCC(=O)O)cc3)c(=O)n2C1c1ccc(OC(C)C)cc1 (stereo not drawn) | 14 | 1 | 7 | 1 | 7 | -2 | / | /
O=C(CC[C@H]1O[C@@H](n2cnc3c(NC(=O)c4ccccc4)ncnc32)[C@H](O)[C@@H]1O)NCc1cccs1 | 0 | -2 | -2 | -3 | / | 2 | / | /
CN(c1ccc(OCC(=O)OCC(=O)c2c(N)n(C)c(=O)n(C)c2=O)cc1)S(=O)(=O)c1ccc2ccccc2c1 | 0 | 2 | -3 | -4 | -15 | -2 | / | /
COc1ccc(Br)cc1C(=O)NC(=S)Nc1ccc(Cl)c(C(=O)O)c1 | 8 | 3 | -19 | 15 | 31 | 4 | / | /
Cc1cc(C)c(S(C)(=O)=O)c(N(C)NC(=O)c2c(F)cccc2F)n1 | 0 | -1 | -4 | 0 | 68* | -4 | -15 | -11
O=C1CCCN1CCCNS(=O)(=O)c1ccc(F)c(F)c1 | -4 | -1 | -1 | 7 | 1 | -1 | -14 | -17
O=C(O)C(F)=C(c1ccccc1)c1ccccc1 | 2 | -3 | 0 | 4 | 52* | 1 | -10 | -7
O=C(Nc1cc(C(=O)Nc2ccccc2C(=O)O)cc(C(=O)Nc2ccccc2C(=O)O)c1)c1ccccc1 | 18 | 0 | 20 | 42* | 4 | 7 | / | /
CC1O[C@@H](OC2C(COC3OC(CO)C(O)[C@H](O)C3O)OC(OC3CC[C@]4(C)C(CC[C@@]5(C)[C@@H]4CC=C4[C@@H]6CC(C)(C)CC[C@]6(CO)C(O)C[C@]45C)C3(C)C)C(O)C2O)C(O)C(O)C1O (stereo partly drawn) | 3 | 8 | 2 | 10 | 55* | -1 | 25 | -9
COc1ccccc1NC(=O)C(=O)NCCCN1CCCC1=O | 1 | -1 | 2 | 4 | -2 | 3 | / | /
Cc1cccn2c(=O)c3cc(C(=O)NC4CCCC4)n(C)c3nc12 | -1 | 1 | -6 | -19 | 68* | -3 | -12 | -11
SMILES | STEP inh | LMPTP block | CSN inh | SUMO1 PPI mod | Scp1 inh | DNMT1 inh | Scp1 confirm | Scp-1 MG ctr | others
Clc1cccc(Cc2c(-c3ccco3)nc3ccc(Cl)cn23)c1 | 5 | 1 | 10 | 6 | / | 45 | / | /
CCC(C)Nc1nc(CN2CCOCC2)nc2sc3c(c12)CCC3 (stereo not drawn) | 0 | 0 | 8 | -2 | -1 | 1 | / | /
CCC/C=C/c1ccc(CN2C(C(C)C)C(=O)N(Cc3cn(Cc4ccco4)nn3)CCS2(=O)=O)cc1 (stereo not drawn) | 1 | 6 | 9 | 5 | / | -10 | / | /
Cc1cc(C)n2nc(C(=O)OCC(=O)c3ccccc3)nc2n1 | 2 | 0 | 4 | 1 | 73* | 3 | -10 | -21
O=C(NNS(=O)(=O)c1cccc(Cl)c1)c1cc(-c2ccc(F)cc2)nc2ccccc12 | 1 | 3 | 4 | 0 | 0 | -3 | / | /
Cc1cccc(OCCOCCN2CCOCC2)c1C | 2 | 0 | 1 | 3 | 51* | 2 | -16 | -13
